Screening data as filed in PubChem BioAssay.
Rad51 HR inh: blocks human Rad51 in homologous recombination. Q06609. hRad51 DNA strand exchange, fluorescence dequenching. inhibition, % at 10 µM. 200,000 tested, 0.085% active;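 active = inhibition above 40% at the single screening dose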;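 note: 0% = DMSO control wells and 100% = blanks with heterologous ssDNA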
Target sequence (Q06609 whole entry, looked up): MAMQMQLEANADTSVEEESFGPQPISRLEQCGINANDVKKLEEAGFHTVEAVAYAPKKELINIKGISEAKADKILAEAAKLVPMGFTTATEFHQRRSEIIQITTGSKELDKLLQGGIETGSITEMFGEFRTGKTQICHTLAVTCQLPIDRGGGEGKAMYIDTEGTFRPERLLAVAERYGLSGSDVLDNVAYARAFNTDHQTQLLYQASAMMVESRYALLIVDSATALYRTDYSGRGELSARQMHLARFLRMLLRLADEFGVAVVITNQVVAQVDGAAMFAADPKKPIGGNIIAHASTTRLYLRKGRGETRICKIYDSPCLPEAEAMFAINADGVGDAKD
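Material: human Rad51–ssDNA filaments; Probe or stimulus: labelled 47-mer dsDNA for strand exchange; Doses: single 10 µM dose; Incubation: 37 °C 15-min filament assembly, 30-min compound preincubation, 15-min exchange; Technique: FRET fluorescence dequenching, excitation 485 nm, emission 520 nm; Measure: Fluorescence-based percent inhibition, control- and blank-normalised; Benchmarks: plate control and blank wells.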
FID counter: displaces DNA intercalator in HCV helicase counter-screen. DNA fluorescent intercalator displacement, fluorescence. inhibition, % at 7.9 µM. 290,000 tested, 0.17% active. AID 1845; in the data active = inhibition above about 37%;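 note: 0% = vehicle and 100% = reference compound; higher means more ethidium bromide displaced from hairpin DNA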
RBBP9 inhibitor: human RBBP9 hydrolase inhibition | O75884 | recombinant RBBP9, FP-Rh probe fluorescence polarization | inhibition, % at 7.94 µM | 220,000 tested, 0.2% active;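 active = inhibition above the campaign mean of all tested compounds plus 3 SD, cut at about 14% in these data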;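 note: plate controls were DMSO wells with RBBP9 for no effect and wells lacking RBBP9 protein for full effect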
Target sequence (O75884 whole entry, looked up): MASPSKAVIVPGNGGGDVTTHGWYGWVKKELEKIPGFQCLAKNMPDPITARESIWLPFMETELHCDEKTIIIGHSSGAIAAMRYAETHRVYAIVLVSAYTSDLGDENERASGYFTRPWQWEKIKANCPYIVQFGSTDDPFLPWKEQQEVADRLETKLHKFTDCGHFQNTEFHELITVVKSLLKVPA
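System: RBBP9 protein | Quantity: 2.5 µM RBBP9 dispensing solution, before mixing | Reagent: FP-Rh probe, 375 nM dispensing solution | Timing: Enzyme-compound preincubation 30 min, then probe labeling 45 min, 25 °C | Measured by: Fluorescence polarization | Read-out: % inhibition | Replication: One well per compound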
Wee1 stabilizer: inhibitors of human Wee1 degradation. AID 1321. reporter increase, % at 5 µM. 220,000 tested, 1.2% active. HeLa Luc-Wee1K328M stability, luciferase luminescence; 100% = proteasome inhibitor MG132 effect;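 active = activation above the mean of all tested compounds plus 3 SD, set per screening run, cut at about 8.8% in these data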;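 note: cells exposed to compound for 20 h before luminescence read; 0% = DMSO alone and 100% = MG132 at 30 µM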
* = called active by the depositor; . = not tested or not shown. This is a sample that favours compounds with a hit; in the whole collection about 1.2% have one here.

SMILES | Rad51 HR inh | FID counter | RBBP9 inhibitor | Wee1 stabilizer
O=C(NCC1CCCO1)c1ccc(/C=N/O)nc1 (configuration not stated) | . | -9 | -6 | -3
CCOC(=O)Cc1c(C)nc2cc(-c3ccc(Cl)cc3)[nH]n2c1=O | 5 | -5 | -5 | 0
O=C(Nc1ccc(Nc2ccncc2)cc1)c1ccc(Nc2ccnc3ccc([N+](=O)[O-])cc23)cc1 | 22 | 39* | 7 | -1
Cc1ccnc2ccc(SC(F)(F)F)cc12 | 16 | 2 | -4 | -2
COc1ccc(NC(=O)N2CCc3ccccc3C2)c(OC)c1 | . | -20 | . | .
COc1ccc(NC(=O)COC(=O)CCNS(=O)(=O)c2ccc(Cl)cc2)cc1 | 43* | -16 | -5 | 3
COc1nc(N2CCCC2)nc(-n2nnc(C(C)=O)c2C)n1 | 9 | -11 | -3 | -2
O=C1NC(=Nc2ccc(Cl)cc2)SC1Cc1cc(Cl)ccc1Cl (configuration not stated) | -11 | -6 | -3 | 9.0*
Cc1ccc(S(=O)(=O)N2CCN(C(=O)N3CCOCC3)C2c2ccc(N(C)C)cc2)cc1 (configuration not stated) | 2 | 4 | -3 | 14*
CC(C)CCN1C(=O)c2ccc(C(=O)NCC3CCCO3)cc2C1=O (configuration not stated) | 10 | -20 | 5 | 9.6*
Cc1ccc(NC(=O)c2ccccc2OCC(=O)Nc2cccc(Cl)c2C)nc1 | -22 | 0 | 10 | 2
CNC(=O)c1c(Br)cnn1-c1ccc(C)cc1 | . | 0 | -10 | 9.2*
CCOc1cc2nc(-c3ccc(OC)c(OC)c3)nc(NCCCN3CCOCC3)c2cc1OC | 11 | 43* | 0 | 1
CCOC(=O)c1cnc2ccc(OCC)cc2c1NCCCN1CCOCC1 | . | 55* | . | .
O=C(NNC(=O)C12CC3CC(CC(C3)C1)C2)c1cccc([N+](=O)[O-])c1 | . | 2 | . | .
COc1ccc(C(=O)CN2C(=O)c3ccccc3C2=O)cc1 | 3 | -5 | -1 | 1
O=C1C=CC(=O)N1c1ccc(Sc2ccc([N+](=O)[O-])cc2)cc1 | 6 | -3 | 2 | 16*
CCOc1ccc(NC(=O)c2ccc3nccnc3c2)cc1 | . | -2 | -2 | 0
CCn1cc(C(=O)NCCc2ccccc2)c(=O)c2cc(S(=O)(=O)N3CCCC3)ccc21 | -5 | -6 | -5 | 9.4*
CSc1ccccc1OCc1cc(C(=O)NCCC2=CCCCC2)no1 | . | -19 | . | .
Cc1c(NC(=O)COC(=O)c2ccccc2Cl)c(=O)n(-c2ccccc2)n1C | 2 | -1 | -6 | 2
COc1ccc(C(=O)N/N=C/c2ccccc2C(=O)O)cc1OC | 41* | -3 | -4 | 2
Cc1ccc(N2Cc3ccccc3C2=S)cc1 | 7 | -3 | 1 | 10*
CCc1[nH]nc2c1C(C(C)C)C(C#N)=C(N)O2 (configuration not stated) | -1 | . | . | .
CC(C)(C)c1ccc(NC(=O)COC(=O)CCN2C(=O)c3cccc([N+](=O)[O-])c3C2=O)cc1 | 8 | -9 | -3 | 17*
SMILES | Rad51 HR inh | FID counter | RBBP9 inhibitor | Wee1 stabilizer
CC(C)[C@@H](C(=O)N1CCNCC1)n1cc(CCO)nn1 | 2 | 0 | -5 | 2
COCCNC(=O)c1ccc2c(=O)n(CCOC)c(=O)[nH]c2c1 | -4 | 0 | -3 | -1
COc1cc(NC(=O)COC(=O)/C=C/c2ccc(OC)c(OC)c2)cc(OC)c1 | -12 | -22 | -8 | 1
Cc1nnc(NC(=O)CCC(=O)NCc2ccco2)s1 | -3 | 0 | -9 | 10.0*
CCS(=O)(=O)N1Cc2ccccc2CC1C(=O)Nc1nnc(SCc2ccc(F)cc2)s1 (configuration not stated) | 9 | -34 | -6 | 9.1*
CC(C)(C)c1ccc(C(=O)NN2C(=O)CSC2=S)cc1 | -9 | -7 | -6 | 11*
O=C(NCc1nc2ccccc2[nH]1)C1=C[C@H](c2coc3ccccc3c2=O)C[C@H](OCCCCO)O1 | -1 | . | . | .
Cc1ccc(N2C(=O)C3ON(c4ccccc4)C(CC(C)C)C3C2=O)cc1 (configuration not stated) | -1 | -16 | -2 | -1
O=C(/C=C/c1c(F)cccc1Cl)c1ccc(O)cc1 | . | 8 | -11 | 11*
COc1ccc(OC)c(S(=O)(=O)N2CCC(C(=O)NC3CC3)CC2)c1 | . | -4 | . | .
N#C/C(=C\c1ccccc1)c1nc2ncccc2[nH]1 | 0 | 0 | 3 | -3
CC1(C)CC(=O)C=C(NCCc2c[nH]c3ccccc23)C1 | 20 | -9 | -8 | 1
O=C(Nc1ccc(Cc2ccncc2)cc1)c1cccc([N+](=O)[O-])c1 | . | 5 | -12 | -2
Cc1c(CCO)c(=O)[nH]n1S(=O)(=O)c1cccc(C(F)(F)F)c1 | . | -7 | . | .
CC(C)(C)CC(=O)Nc1ccccc1N1CCN(c2ccccc2)CC1 | 2 | -11 | 2 | 11*
O=C(CN1CCCC1)Nc1ccc(-c2nc3cc(NC(=O)CN4CCCC4)ccc3o2)cc1 | 9 | 47* | 0 | 0
CN1CCN(Cc2cccc(Oc3ccc(Cl)cc3)c2)CC1 | 1 | 13 | -2 | 10*
Cc1nn(-c2ccc(F)cc2)c(Cl)c1/C=C/C(=O)N1CCNC(=O)C1 | -6 | -17 | -3 | 4
COc1cc(NC(=S)NC(=O)CCc2ccccc2)cc(OC)c1 | . | -12 | . | .
CCCCN=C(Nc1ccc(Cl)cc1)c1cccnc1 | -4 | -1 | -6 | 5
COCCn1c(=O)[nH]c2cc(C(=O)NCCN3CCN(c4ccc(OC)cc4)CC3)ccc2c1=O | 3 | 21 | 1 | -2
CC(C)CNC(=S)NC(=O)c1ccc(F)cc1 | 4 | -1 | -3 | 9.1*
O=C1C(=O)N(Cc2ccco2)C(c2cccs2)/C1=C(\O)c1cccc([N+](=O)[O-])c1 (configuration not stated) | -2 | -9 | -7 | 0
CN(C)CCNS(=O)(=O)c1ccc(N2CCN(c3ccc(F)cc3)CC2)c([N+](=O)[O-])c1 | 11 | 38* | 0 | 1
COc1ccc(S(=O)(=O)N2CCCOC2CNC(=O)C(=O)NCc2ccncc2)cc1 (configuration not stated) | . | -7 | . | .
SMILES | Rad51 HR inh | FID counter | RBBP9 inhibitor | Wee1 stabilizer
CC1(C)Cc2ccccc2-c2n[nH]c(=S)n21 | -11 | -5 | 1 | 9.5*
O=C(N/N=C/C=C/c1ccc(Br)cc1)C(O)c1ccccc1 (configuration not stated) | 7 | -8 | 0 | 11*
CCCc1cnc(NCCNCC(O)COc2ccc(Cl)c(Cl)c2)nc1 (configuration not stated) | -3 | 40* | 2 | 3
O=C(Nc1cccc([N+](=O)[O-])c1)c1cc2ccccc2cc1O | 13 | 12 | -5 | 10*
CCN(CC)C(=O)CSc1nc2nc(C)cc(C)c2c(=O)[nH]1 | . | -3 | -8 | 0
CCc1ccc2[nH]c(O)c(N=Nc3nc(-c4ccccc4)cs3)c2c1 | -1 | 1 | -4 | 9.7*
Cc1ccc(N=C2SC(C(=O)Nc3ccc(OC(F)(F)F)cc3)C(N)=C2C(=O)Nc2c(C)cc(C)cc2C)cc1 (configuration not stated) | -7 | -5 | -47 | 11*
CCC[C@@H]1CCCO[C@@](C(=O)NCCN2CCOCC2)(C(F)(F)F)C1 | -1 | . | . | .
Cc1ccc(S(=O)(=O)n2[nH]c(=O)c(CCO)c2C)cc1 | . | -3 | 2 | 9.0*
Oc1ccccc1/C=C/c1noc(-c2ccccc2O)n1 | 3 | 2 | 2 | 9.2*
